Screening results (PubChem)
In the library only some 1.5% were active in any assay of this set; here they are far more common.
ZTA DNA inh: counter-screen for EBNA-1 inhibitors: inhibitors of Epstein-Barr virus ZTA; P03206; ZTA-DNA binding, fluorescence polarization; inhibition, % at 11 µM; actives 0.15% (n = 320,000); in the data active = inhibition above about 33%
LANA-H2B inh: blocks KSHV LANA binding to histone H2A/H2B | inhibition, % (test concentration not listed) | Q9QR71 | actives 0.6% (n = 320,000) | cell-free LANA-H2A/H2B peptide, fluorescence polarization; in the data active = inhibition mostly above about 10%, no sharp cut-off; inactive = mostly below about 6.7%
EBNA-1 inhibitor: blocks EBNA-1 binding to DNA. EBNA-1 DNA binding, fluorescence polarization. inhibition, % at 14.8 µM. actives 0.34% (n = 300,000); in the data active = inhibition above about 28%
HNF4A DNA FP: change in binding of human HNF4 alpha to DNA; actives 0.3% (n = 360,000); HNF4a-FITC DNA binding, fluorescence polarization, 1 h; activity change, % at 10 µM; AID 1224865; P41235; in the data active = activity change above about 30%, passing the limit was not always enough
Target sequence (P41235 whole entry, looked up): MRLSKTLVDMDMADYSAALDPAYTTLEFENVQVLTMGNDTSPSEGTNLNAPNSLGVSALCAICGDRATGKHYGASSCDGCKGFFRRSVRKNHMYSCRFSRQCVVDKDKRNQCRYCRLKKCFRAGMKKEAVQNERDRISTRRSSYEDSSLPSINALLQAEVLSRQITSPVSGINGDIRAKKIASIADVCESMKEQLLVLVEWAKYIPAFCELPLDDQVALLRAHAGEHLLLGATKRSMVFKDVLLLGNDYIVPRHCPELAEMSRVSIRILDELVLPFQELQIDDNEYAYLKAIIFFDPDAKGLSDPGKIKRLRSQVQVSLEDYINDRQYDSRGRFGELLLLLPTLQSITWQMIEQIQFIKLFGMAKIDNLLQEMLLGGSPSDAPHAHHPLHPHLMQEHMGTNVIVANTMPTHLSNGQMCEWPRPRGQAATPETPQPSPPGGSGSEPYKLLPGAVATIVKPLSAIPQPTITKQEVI
A1 inh: inhibitors of the anti-apoptotic protein A1, read as caspase activation | MEF A1-2A-BIM cells, Caspase-Glo 3/7 luminescence, 3 h; percent of clofoctol response, vehicle zero | caspase activation, % (concentration not given with the values) | actives 0.066% (n = 330,000) | AID 2462;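 active = over half of replicate activation scores above 10%, or exactly half above 10 with the replicate mean above 10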
CSN inh: blocks human CSN-mediated cullin deneddylation; Q92905; Purified CSN, SCF-Nedd8-OG deneddylation, fluorescence polarization; inhibition, % at 12.5 µM; actives 0.38% (n = 360,000); AID 651999;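 active = pattern-corrected inhibition above about 35%, with an unprinted fluorescence ratio check between 0.5 and 1.5, limit read from the data, passing the limit was not always enough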
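Test system: purified human Csn5 enzyme expressed in HEK293T cells. Amount: 0.24 nM enzyme. Reagent: SCFSkp2-Nedd8OG substrate at 10 nM final. Schedule: 90 min incubation of compound, enzyme and substrate at room temperature. Detection: fluorescence polarization. Read-out: % inhibition of substrate cleavage by Csn5.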
Numbers stand for hits; n = inactive; x = not tested or not shown; + = active, no number; ! = not active in a repeat.

SMILES | ZTA DNA inh | LANA-H2B inh | EBNA-1 inhibitor | HNF4A DNA FP | A1 inh | CSN inh
CCOC(=O)c1nc2sc3c(c2c(=O)[nH]1)CCCC3 | n | n | n | n | n | n
CCn1c(=O)c(C(=O)CN2CCCc3ccccc32)c(N)n(Cc2ccccc2)c1=O | n | n | n | n | n | 48
CCCCn1c(N)c(N(CC(C)C)C(=O)CCCc2nc3ccccc3c(=O)[nH]2)c(=O)[nH]c1=O | n | n | n | n | n | n
Cc1cc(C)cc(NC(=O)Nc2ccccc2N2CCCCC2)c1 | n | 12 | n | n | n | n
O=Cc1ccc(-c2nc3ccccc3s2)o1 | n | n | n | n | n | n
O=C(CSc1nc2ccccc2c(=O)n1CCCN1CCOCC1)NC12CC3CC(CC(C3)C1)C2 | n | n | n | n | n | n
Cc1c2cc(O)c(=O)cc-2oc2cc(O)c(O)cc12 | n | 114 | n | n | n | n
COc1ccccc1NC(=O)NC1(C(=O)N2CCN(C)CC2)CCCCC1 | n | n | n | n | n | n
CCN(CC)C1=C(Cl)C(=O)C(Cl)C12OCCO2 (stereo not drawn) | n | 12.4 | n | n | n | n
Cc1cc(OCC(=O)Nc2cc(-c3nn4c(C)nnc4s3)ccc2C)ccc1Cl | n | n | n | n | n | n
Cc1ccc(C(=O)Nc2ccccc2N2CCCCC2)cc1 | n | n | n | n | n | n
O=C(Nc1ccccc1Oc1ccsc1C(=O)O)c1ccccc1F | n | 98 | n | n | n | n
C/C(=N\NC(=O)CN1CCN(Cc2ccccc2)CC1)c1cccs1 | n | n | n | n | n | n
Cc1cccc(Nc2nc3c(S(=O)(=O)c4ccccc4)nnn3c3ccccc23)c1 | n | n | n | n | 7.4 | n
COc1ccccc1N(CC(=O)N(C)Cc1ccccc1)S(=O)(=O)c1cccs1 | n | + | x | n | n | n
Cc1cccn2c(CNCCc3ccccn3)c(C(=O)N3CCOCC3)nc12 | n | 29 | n | n | n | n
NC(=O)c1ccc(NC(=O)COC(=O)/C=C/c2ccc(Br)o2)cc1 | x | n | x | n | n | 48
O=c1[nH]cnc2ccc([N+](=O)[O-])cc12 | n | n | n | n | n | n
Cc1ccc(NC(=O)CN2C(=O)S/C(=C\c3cc(C)n(C)c3C)C2=O)cc1 | n | n | n | n | n | n
CC1CCC(C(C)C)C(OC(=O)Cn2c(-c3ccccc3)[n+](C)c3ccccc32)C1 (stereo not drawn) | n | 172 | n | n | n | n
O=C(Nc1cccc(-c2nc3ccccc3s2)c1)C1=COCCO1 | n | n | n | n | n | n
N#Cc1ccc(NC(=O)COC(=O)CCc2nc3ccccc3c(=O)[nH]2)cc1 | n | n | n | n | n | n
O=C(CCc1nc(-c2ccccc2)no1)NCc1ccccc1CN1CCOCC1 | n | 26 | x | n | n | n
Cn1c(/C=C/c2ccc([N+](=O)[O-])o2)nc2ccccc2c1=O | n | n | n | 59 | n | n
CCOc1ccccc1OCCCC(=O)Nc1ccc(Cl)c(S(=O)(=O)N2CCOCC2)c1 | n | 30 | x | n | n | n
SMILES | ZTA DNA inh | LANA-H2B inh | EBNA-1 inhibitor | HNF4A DNA FP | A1 inh | CSN inh
O=C(COC(=O)/C=C/c1cccc(Cl)c1Cl)Nc1ccc2[nH]c(=O)[nH]c2c1 | n | n | x | n | 16 | n
CCCCN(C)c1c(C)nc2ccc(C(=O)N(C)CCN(C)C)cn12 | x | x | x | n | x | n
N#Cc1ccc(-c2nc3ccc(Br)cn3c2Cc2ccccc2)cc1 | x | x | x | n | x | n
CCOC(=O)C1=C(c2ccccc2)NC(=O)NC1c1ccc(OC)cc1 (stereo not drawn) | n | n | n | n | n | 107
COc1ccc(OC)c(NC(=O)Cc2coc3ccc4ccccc4c23)c1 | n | n | n | n | n | n
Cc1ccc(NC(=S)Nc2cccc3cnccc23)cc1C | n | n | n | n | n | 36.9
Cc1cc(C(=O)O)ccc1-c1ccc(/C=C2\SC(=O)N(CC(=O)Nc3ccc4c(c3)OCO4)C2=O)o1 | x | n | x | 36 | n | n
CC(=O)c1sc(NC(=O)COc2ccc([N+](=O)[O-])cc2)nc1C | n | n | n | n | n | n
NC(=O)c1c(N)[nH]c(C(=O)c2ccccc2)c1-c1ccccc1Br | x | x | x | n | x | 108.2
COc1cc(Cl)ccc1OCc1cc(C(=O)NC2CCc3ccccc32)no1 (stereo not drawn) | n | 29 | n | n | n | n
Cc1ccc(-c2nc(NC(=O)c3nn(C)cc3[N+](=O)[O-])sc2C)cc1C | n | n | n | n | 39 | n
Nc1nc(SCC(=O)NCC2CCCO2)[nH]c(=O)c1NC(=O)c1ccco1 (stereo not drawn) | n | n | n | n | n | 46
Cc1ccc(-n2[nH]c(C)c(C=Nc3ccc4[nH]c(=O)[nH]c4c3)c2=O)cc1 | n | n | n | n | n | n
O=c1oc(/C=C/c2ccccc2)nc2sc3c(c12)CCC3 | n | n | n | 47 | n | n
Cc1ccc2nc(C)cc(C(=O)OCC(=O)Nc3cccnc3Cl)c2c1 | n | n | n | n | n | n
C#CCOCCOCCOCCNc1nc(N2CCN(C(=O)[C@H](Cc3cc4ccccc4[nH]3)n3cc([C@@H](N)CC(C)C)nn3)CC2)nc(N2CCN(C(=O)[C@H](Cc3cc4ccccc4[nH]3)n3cc([C@@H](N)CC(C)C)nn3)CC2)n1 | n | n | n | n | n | 50
Cc1ccc(-c2nc(NC(=O)c3nn(C)cc3[N+](=O)[O-])sc2C)cc1 | n | n | n | n | 11 | n
O=C(/C=C/c1cccs1)N1CCN(Cc2ccc3c(c2)OCO3)CC1 | n | n | n | n | n | n
Cc1cc(NC(=O)CS(=O)c2cn(Cc3cccc(Cl)c3)c3ccccc23)no1 (stereo not drawn) | x | x | x | n | x | n
CN(C)CCOCCOc1ccccc1-c1ccccc1 | n | n | n | n | n | n
CCCCn1c(N)c(N(CC(C)C)C(=O)C(C)SCc2nc3sc(C)c(C)c3c(=O)[nH]2)c(=O)[nH]c1=O (stereo not drawn) | n | n | n | n | n | n
COc1cc2c(cc1NC(=O)CSc1ccccc1)oc1ccccc12 | 33 | n | n | n | n | n
C[C@H]1CN(S(=O)C(C)(C)C)[C@@H](CCO)/C1=C\CCO (stereo partly drawn) | x | x | x | n | x | n
N#C/C(=C\C=C\c1ccccc1)c1nc(-c2ccc3c(c2)OCO3)cs1 | n | n | n | n | n | n
CCN(C[C@H]1N[C@@](CC)(C(=O)OC)[C@H]2C(=O)N(Cc3ccccc3)C(=O)[C@@H]12)S(=O)(=O)c1ccc(-c2ccccc2)cc1 | x | n | x | n | n | n
COc1ccc(Cc2c(-c3ccc(Cl)cc3)nc3cc(C)c(Br)c(C)n23)c(C)c1 | x | x | x | n | x | n
CCc1oc2ccccc2c1C(=O)c1cc(Br)c(O)c(Br)c1 | n | 22.0! | n | n | n | n
O=C(CCC1CCCCC1)Nc1nncs1 | n | n | n | n | n | n
CCOc1ccc(OCCCC(=O)NCCc2ccc(OC)cc2)cc1 | n | 11.1 | n | n | n | n
CC(NC(=O)/C(C#N)=C1\N=C(NC(=O)c2cccs2)c2ccccc21)c1ccccc1 (stereo not drawn) | n | n | n | 54.9 | n | n
